The values below come from ChEMBL document CHEMBL4842360, “Discovery of a Bicyclic Peptidyl Pan-Ras Inhibitor” (J Med Chem, 2021).

The nature of series [1]: Drug localization in cytosol of human HeLa cells assessed as mean fluorescence intensity at 5 uM incubated for 2 hrs by flow cytometry relative to relative to extracellular concentration. Type of series: ADME, subcellular. On the technique in general: Flow cytometry measures light scatter and fluorescence of single cells or particles in a stream.
The target in series [2] is T1, GTPase KRas (Homo sapiens, UniProt P01116, G12V). As to the kind of experiment: biochemical.
T1 sequence (P01116 whole entry G12V): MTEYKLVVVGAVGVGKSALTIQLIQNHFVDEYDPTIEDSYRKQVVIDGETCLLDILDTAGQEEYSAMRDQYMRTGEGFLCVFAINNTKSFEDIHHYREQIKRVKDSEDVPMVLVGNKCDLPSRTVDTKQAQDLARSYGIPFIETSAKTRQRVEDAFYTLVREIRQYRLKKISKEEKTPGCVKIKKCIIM
Series [3] concerns NCI-H358. As to the kind of experiment: Antiproliferative activity against human NCI-H358 cells incubated for 96 hrs by Celltiter-Glo assay. To be noted: Homo sapiens, NCI-H358, 96 h; read-out: EC50. Type of series: functional, cell-based. (In general: ATP-based viability assays read luminescence as a measure of living cells.)
Series [4] has as its system NCI-H358. As to the kind of experiment: Antiproliferative activity against human NCI-H358 cells incubated for 96 hrs by MTT assay. Type of series: functional, cell-based. To be noted: Homo sapiens, NCI-H358, 96 h; read-out: EC50. In outline: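 H358 cells at 5,000/well, grown overnight, treated with serially diluted peptide (0–40 μM) in 10% FBS medium for 96 h at 37 °C. MTT added for 4 h, formazan solubilized overnight in SDS-HCl, absorbance read at 570 nm.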
A general note: Tetrazolium dyes change colour on reduction, which living cells bring about.

Series [5] concerns PANC-1. As to the kind of experiment: Antitumor activity against human PANC-1 cells xenografted in BALB/c mouse assessed as inhibition of cell growth at 40 mg/kg, iv administered once every 2 days for 4 weeks. Type of series: functional. To be noted: PANC-1, iv, 672 h, read-out: GI.
Series [6] concerns the target GTPase KRas (Homo sapiens, UniProt P01116, G12D). As to the kind of experiment: Binding affinity to recombinant human KRAS G12D mutant incubated for 0.5 hrs by ELISA.
For series [7], the system named is NCI-H1299. The series can be described thus: Induction of apoptosis in human NCI-H1299 cells by MTT assay. Type of series: functional, cell-based.
Series [8] concerns the target T1, GTPase KRas. The series can be described thus: Inhibition of GPPNP bound KRAS G12V mutant (unknown origin) assessed as reduction in KRAS/GST-fused Raf RBD interaction incubated for 2 hrs by HTRF assay.
The test system of series [9] is NCI-H1299. As to the kind of experiment: Induction of apoptosis in human NCI-H1299 cells incubated for 24 hrs by MTT assay. Type of series: functional, cell-based. To be noted: NCI-H1299, 24 h.

Each structure is given as a SMILES string. Numbered stars: 1 amine (or outer) side, 2 acyl side, 3 side chain; on linkers, the order of the positions; unused ones are H or OH. Bridge positions count the residues as written; N and C are the ends. Square brackets hold non-standard residues; d marks the D form. Peptide text beside a SMILES is read from it. Trimesoyl = O=C(c1cc(C(=O)[*:2])cc(C(=O)[*:3])c1)[*:1]; Phe(4-F) = N[C@@H](Cc1ccc(F)cc1)C(=O)O; 2Nal = N[C@@H](Cc1ccc2ccccc2c1)C(=O)O; d2Nal = N[C@H](Cc1ccc2ccccc2c1)C(=O)O; X1 = CCCCCCC[C@H](N[*:1])C(=O)[*:2]; Phg = N[C@H](C(=O)O)c1ccccc1; dNle = CCCC[C@@H](N)C(=O)O; Nle = CCCC[C@H](N)C(=O)O; Orn = NCCC[C@H](N)C(=O)O; Dap = NC[C@H](N)C(=O)O; X2 = C(C[*:1])C[*:2]; βAla = NCCC(=O)O

Chain of GTPase KRas (Homo sapiens, UniProt P01116, G12D) (P01116 whole entry G12D): as the sequence (P01116 whole entry G12V) above, with V12D counted along it

Usually Kd stands for the constant that tells how readily two partners part at equilibrium. The term EC50 denotes the concentration needed to bring the measured effect to its halfway point. With `C[C@@H]1NC(=O)[C@@H](Cc2ccccc2)NC(=O)[C@@H]2CCCCNC(=O)c3cc(cc(c3)C(=O)N[C@H](Cc3ccc4ccccc4c3)C(=O)N[C@@H](CO)C(=O)N[C@@H](CCC(N)=O)C(=O)N[C@H](Cc3ccc4ccccc4c3)C(=O)N[C@@H](c3ccccc3)C(=O)N2)C(=O)NC[C@@H](C(=O)NCCC(=O)NCCC(=O)NC(CCCCN)C(N)=O)NC(=O)[C@H](CCCNC(=N)N)NC(=O)[C@@H](CCCNC(=N)N)NC1=O` (stereo partly specified), in series [1], the Drug uptake result was “Active”. In series [2], this compound had a Kd of 0.14 µM. The EC50 in series [3] turned out to be 22 µM; in series [4] it was 29 µM.
In the case of `CCCCCCC[C@@H]1NC(=O)[C@@H]2CSCCCSC[C@H](NC(=O)[C@H](Cc3c[nH]c4ccccc34)NC(=O)[C@@H]3CCCN3C(=O)[C@H](CC(=O)O)NC(=O)[C@H](Cc3ccc(F)cc3)NC(=O)[C@H](CO)NC1=O)C(=O)NCCC(=O)N1CCC[C@H]1C(=O)N[C@@H](CCCC)C(=O)N2` (cyclo(C[X1]S[Phe(4-F)]DPWC[βAla]P[Nle]); linker 1-8 via X2), the inhibition in vivo at 40 mg/kg in series [5] stood at 65%. Also, in series [6], the dissociation constant (Kd) was determined as 0.022 µM.
On to `C[C@@H]1NC(=O)[C@@H](Cc2ccccc2)NC(=O)[C@@H]2CCCCNC(=O)c3cc(cc(c3)C(=O)N[C@H](Cc3ccc4ccccc4c3)C(=O)N[C@@H](CO)C(=O)N[C@@H](CCC(N)=O)C(=O)N[C@H](Cc3ccc4ccccc4c3)C(=O)N[C@@H](c3ccccc3)C(=O)N2)C(=O)NC[C@@H](C(=O)N[C@@H](CCCN)C(=O)N[C@H](CCCNC(=N)N)C(=O)N[C@@H](Cc2ccc(F)cc2)C(=O)N[C@H](C)C(=O)N[C@@H](CCCCN)C(N)=O)NC(=O)[C@H](CCCNC(=N)N)NC(=O)[C@@H](CCCNC(=N)N)NC1=O` ([d2Nal]SQ[d2Nal][Phg]K[dF]A[dR]R[Dap][Orn][dR][Phe(4-F)][dA]K-NH2; linker N-6-11 via Trimesoyl), for which the Drug uptake entry in series [1] was “Active”.
In series [7], `CCCC[C@H]1NC(=O)[C@H](Cc2ccc(F)cc2)NC(=O)[C@H](CCCNC(=N)N)NC(=O)[C@@H](Cc2ccc3ccccc3c2)NC(=O)[C@H](CCCNC(=N)N)NC(=O)[C@H](CCCNC(=N)N)NC(=O)[C@H](CCCNC(=N)N)NC(=O)[C@@H](C)NC(=O)[C@H]([C@@H](C)O)NC(=O)[C@H](Cc2c[nH]c3ccccc23)NC(=O)[C@H](CCC(N)=O)NC1=O` (cyclo(WT[dA]RRR[d2Nal]R[Phe(4-F)][dNle]Q)) gave an EC50 of 3 µM.
Turning to `N=C(N)NCCC[C@@H]1NC(=O)[C@H](Cc2ccc3ccccc3c2)NC(=O)[C@@H](Cc2ccccc2)NC(=O)[C@H](Cc2ccccc2)NC(=O)[C@H](CCC(N)=O)NC(=O)[C@@H](CCCNC(=N)N)NC(=O)[C@H](CCCNC(=N)N)NC(=O)[C@@H](CCCNC(=N)N)NC1=O` (cyclo([2Nal]R[dR]R[dR]QF[dF])), the Drug uptake in series [1] is on record as 120%.
As usually defined, the IC50 is the midpoint of a concentration-inhibition curve. For the compound `CC[C@@H](C)[C@@H]1NC(=O)[C@H](Cc2cn(CCc3c(C)[nH]c4cc(Cl)cc(Cl)c34)nn2)NC(=O)[C@@H](CC(N)=O)NC(=O)[C@H](CCCNC(=N)N)NC(=O)[C@H](Cc2ccccc2)NC(=O)[C@@H](CC(C)C)NC(=O)[C@@H](C)NC(=O)c2cc3cc(c2)C(=O)NC[C@@H](C(N)=O)NC(=O)[C@H](CCCNC(=N)N)NC(=O)[C@H](CCCNC(=N)N)NC(=O)[C@H](CCCNC(=N)N)NC(=O)[C@H](CCCNC(=N)N)NC(=O)[C@H](Cc2ccc4ccccc4c2)NC(=O)[C@H](Cc2ccccc2)NC(=O)C(CCCCNC3=O)NC(=O)[C@H](CC(=O)O)NC1=O` (stereo partly specified), in [8], the concentration for half-maximal inhibition (IC50) came out at 3.4 µM. In series [9], this compound displayed an EC50 of 8 µM.
